Assay results as given in publication PMC5180416 (Journal of the American Chemical Society, 2012).
Read-outs that look alike come from different tables or passages of the source. Peptide text beside a SMILES is read from it.

Columns and labels:
[1] = target: MLL1 core complex (MLL1/WDR5/RbBP5/ASH2L) (Homo sapiens, UniProt P61964); assay: In vitro H3K4 histone methyltransferase; type: biochemical; conditions: for inhibition of MLL1 HMT activity, result in words: up to 400 μM
WDR5 = WDR5 (Homo sapiens, UniProt P61964); assay: Fluorescence-polarization; type: binding; conditions: for decrease in binding affinity to WDR5 (times) compared to ARA (Ac-ARA-NH2) / improvement in binding affinity to WDR5 (times more potent) compared to ARA (Ac-ARA-NH2): relative to ARA peptide; for weakening of binding to WDR5 (times) compared to Val and Abu at Ala1: relative to Val and Abu
MV4;11 cells [2] = assay: Annexin V-propidium iodide apoptosis assay; type: cell-based; conditions: MV4;11, 50 μM, 96 h
K562 cells [3] = assay: Cell growth, CellTiter-Glo Luminescent Cell Viability Assay; type: cell-based; conditions: 7 days
Method in brief: (§1)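 Cells grown in RPMI 1640 with 10% FBS and penicillin-streptomycin at 37 °C, 5% CO2. Seeded at 5 × 10^5 cells per well and exposed to test compound or 0.2% DMSO vehicle for 7 days. Medium was changed and compound resupplied every 2 days. CellTiter-Glo reagent added, 2 min shaking to lyse, 10 min at room temperature, then luminescence read.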

KOPN8 cells = assay: as above; type: cell-based; conditions: 7 days
Method in brief: as §1

K562 cells [4] = assay: Annexin V-propidium iodide apoptosis assay; type: cell-based; conditions: K562, up to 50 μM, 96 h
HoxA9 = assay: qRT-PCR analysis of HoxA9 expression in MLL1-AF9 transduced bone marrow cells; type: cell-based; conditions: 96 h, MLL1-AF9 transduced murine cells
Method in brief: (§2)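 Murine bone marrow cells transduced with MLL1-AF9 were exposed for 96 h to test compound (25 or 50 μM), a control compound (50 μM) or mock, all at 0.2% final DMSO. Total RNA was extracted (Trizol plus column kit) and cDNA made by random priming. SYBR real-time PCR used gene-specific primers for HoxA9, Meis1 and GAPDH. Expression is relative to mock after normalizing to GAPDH or total input RNA; unpaired t test versus mock.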

MV4;11 cells [5] = assay: Cell growth, CellTiter-Glo Luminescent Cell Viability Assay; type: cell-based; conditions: 7 days
Method in brief: as §1

Meis-1 = assay: qRT-PCR analysis of Meis-1 expression in MLL1-AF9 transduced bone marrow cells; type: cell-based; conditions: 50 μM, 96 h, MLL1-AF9 transduced murine cells
Method in brief: as §2

GAPDH = assay: qRT-PCR analysis of GAPDH; type: cell-based; conditions: 96 h, MLL1-AF9 transduced murine cells
Method in brief: as §2

CC(=O)N[C@@H](C)C(=O)N[C@@H](CCCNC(=N)N)C(=O)N[C@@H](C)C(N)=O [ARA, Ac-ARA-NH2] (Ac-Ala-Arg-Ala-NH2)
IC50 [1]: 141 ± 52 µM

CC(=O)NCC(=O)N[C@@H](CCCNC(=N)N)C(=O)N[C@@H](C)C(N)=O [Compound 1a] (Ac-Gly-Arg-Ala-NH2)
inhibition of MLL1 HMT activity, result in words [1]: fail to inhibit the MLL1 HMT activity
decrease in binding affinity to WDR5 (times) compared to ARA (Ac-ARA-NH2) (WDR5): > 100

CC[C@H](NC(C)=O)C(=O)N[C@@H](CCCNC(=N)N)C(=O)N[C@@H](C)C(N)=O [Compound 1b]
improvement in binding affinity to WDR5 (times more potent) compared to ARA (Ac-ARA-NH2) (WDR5): 2

CC(=O)N[C@H](C(=O)N[C@@H](CCCNC(=N)N)C(=O)N[C@@H](C)C(N)=O)C(C)C [Compound 1c] (Ac-Val-Arg-Ala-NH2)
improvement in binding affinity to WDR5 (times more potent) compared to ARA (Ac-ARA-NH2) (WDR5): 2

CC(=O)N[C@@H](CS)C(=O)N[C@@H](CCCNC(=N)N)C(=O)N[C@@H](C)C(N)=O [Compound 1d] (Ac-Cys-Arg-Ala-NH2)
decrease in binding affinity to WDR5 (times) compared to ARA (Ac-ARA-NH2) (WDR5): 3

CC(=O)N[C@@H](Cc1c[nH]cn1)C(=O)N[C@@H](CCCNC(=N)N)C(=O)N[C@@H](C)C(N)=O [Compound 1g] (Ac-His-Arg-Ala-NH2)
decrease in binding affinity to WDR5 (times) compared to ARA (Ac-ARA-NH2) (WDR5): 3–6

CC(=O)N[C@@H](Cc1ccccc1)C(=O)N[C@@H](CCCNC(=N)N)C(=O)N[C@@H](C)C(N)=O [Compound 1h] (Ac-Phe-Arg-Ala-NH2)
inhibition of MLL1 HMT activity, result in words [1]: fail to inhibit the MLL1 HMT activity
decrease in binding affinity to WDR5 (times) compared to ARA (Ac-ARA-NH2) (WDR5): 3–6

CC(=O)N[C@@H](CO)C(=O)N[C@@H](CCCNC(=N)N)C(=O)N[C@@H](C)C(N)=O [Compound 1i] (Ac-Ser-Arg-Ala-NH2)
decrease in binding affinity to WDR5 (times) compared to ARA (Ac-ARA-NH2) (WDR5): 5
weakening of binding to WDR5 (times) compared to Val and Abu at Ala1 (WDR5): approximately 10

CC(=O)N[C@H](C(=O)N[C@@H](CCCNC(=N)N)C(=O)N[C@@H](C)C(N)=O)[C@@H](C)O [Compound 1j] (Ac-Thr-Arg-Ala-NH2)
decrease in binding affinity to WDR5 (times) compared to ARA (Ac-ARA-NH2) (WDR5): 5
weakening of binding to WDR5 (times) compared to Val and Abu at Ala1 (WDR5): approximately 10

CCCC[C@H](NC(=O)[C@H](C)NC(C)=O)C(=O)N[C@@H](C)C(N)=O [Compound 2a]
IC50 (WDR5): > 300 µM
Ki (WDR5): > 65 µM
binding to WDR5, result in words (WDR5; FP-based competitive binding): complete loss of binding

CC(=O)N[C@@H](C)C(=O)N[C@@H](CCCN)C(=O)N[C@@H](C)C(N)=O [Compound 2b]
IC50 (WDR5): > 300 µM
Ki (WDR5): > 65 µM
binding to WDR5, result in words (WDR5; FP-based competitive binding): complete loss of binding

CC(=O)N[C@@H](C)C(=O)N[C@@H](CCCCN)C(=O)N[C@@H](C)C(N)=O [Compound 2c] (Ac-Ala-Lys-Ala-NH2)
IC50 (WDR5): > 300 µM
Ki (WDR5): > 65 µM
binding to WDR5, result in words (WDR5; FP-based competitive binding): inactive

CC(=O)N[C@@H](C)C(=O)N[C@@H](CCCNC(N)=O)C(=O)N[C@@H](C)C(N)=O [Compound 2d]
inhibition of MLL1 HMT activity, result in words [1]: fail to inhibit the MLL1 HMT activity
binding to WDR5, result in words (WDR5; FP-based competitive binding): fails to bind to WDR5

CC(=O)N[C@@H](C)C(=O)N[C@@H](CCCNC(=N)N)C(=O)NCC(N)=O [Compound 3a] (Ac-Ala-Arg-Gly-NH2)
decrease in binding affinity to WDR5 (times) compared to ARA (Ac-ARA-NH2) (WDR5): > 10

CC[C@H](NC(=O)[C@H](CCCNC(=N)N)NC(=O)[C@H](C)NC(C)=O)C(N)=O [Compound 3b]
improvement in binding affinity to WDR5 (times more potent) compared to ARA (Ac-ARA-NH2) (WDR5): 20

CC(=O)N[C@@H](C)C(=O)N[C@@H](CCCNC(=N)N)C(=O)N[C@H](C(N)=O)C(C)C [Compound 3c] (Ac-Ala-Arg-Val-NH2)
improvement in binding affinity to WDR5 (times more potent) compared to ARA (Ac-ARA-NH2) (WDR5): 5

CC(=O)N[C@@H](C)C(=O)N[C@@H](CCCNC(=N)N)C(=O)N[C@@H](CO)C(N)=O [Compound 3h] (Ac-Ala-Arg-Ser-NH2)
decrease in binding affinity to WDR5 (times) compared to ARA (Ac-ARA-NH2) (WDR5): 3

CC(=O)N[C@@H](C)C(=O)N[C@@H](CCCNC(=N)N)C(=O)N[C@H](C(N)=O)[C@@H](C)O [Compound 3i] (Ac-Ala-Arg-Thr-NH2)
reduction of binding affinity to WDR5 (fold) compared to 3b (WDR5; relative to 3b): 3
improvement in binding affinity to WDR5 (times more potent) compared to ARA (Ac-ARA-NH2) (WDR5): 5

CC(=O)N[C@@H](C)C(=O)N[C@@H](CCCNC(=N)N)C(=O)N[C@@H](CCC(=O)O)C(N)=O [Compound 3j] (Ac-Ala-Arg-Glu-NH2)
decrease in binding affinity to WDR5 (times) compared to ARA (Ac-ARA-NH2) (WDR5): > 100

CCC(CC)(NC(C)=O)C(=O)N[C@@H](CCCNC(=N)N)C(=O)N[C@H](C(N)=O)C(C)C [Compound 4f]
times more potent than 3c in binding to WDR5 (WDR5; relative to 3c): 5

CC(=O)N[C@H](C(=O)N[C@@H](CCCNC(=N)N)C(=O)N[C@H](C(N)=O)C(C)C)C1CCCC1 [Compound 4i]
decrease in binding affinity to WDR5 (times less potent) compared to 3c (WDR5; relative to 3c): 15

CC(=O)N[C@H](C(=O)N[C@@H](CCCNC(=N)N)C(=O)N[C@H](C(N)=O)C(C)C)c1ccccc1 [Compound 4j]
decrease in binding affinity to WDR5 (times less potent) compared to 3c (WDR5; relative to 3c): 50

CCC(CC)(NC(=O)C(C)C)C(=O)N[C@@H](CCCN=C(N)N)C(=O)NC1(C(=O)NC(c2ccc(F)cc2)c2ccc(F)cc2)CCCC1 [MM-102]
cells undergoing cell death (MV4;11 cells [2]): > 75%
effect on cell growth, in words (K562 cells [3]; K562 (BCR-ABL, no MLL1 fusion), up to 50 μM): no effect
effect on cell growth, in words (K562 cells [3]; K562, 75 μM): minimal effect
cell growth inhibition, in words (KOPN8 cells; KOPN8, 75 μM): completely inhibits cell growth
IC50 (KOPN8 cells; read-out: cell growth inhibition IC50, KOPN8 (MLL1-ENL)): 25 µM
improvement in binding affinity to WDR5 (times more potent) compared to ARA (Ac-ARA-NH2) (WDR5): > 200
cells undergoing cell death (K562 cells [4]): < 10%
reduction in HoxA9 gene expression compared with Mock (HoxA9; 25 μM): Approximately 50%
reduction in HoxA9 gene expression compared with Mock (HoxA9; 50 μM): ~70%
cell growth inhibition, in words (MV4;11 cells [5]; MV4;11, 75 μM): completely inhibits cell growth
IC50 (MV4;11 cells [5]; read-out: cell growth inhibition IC50, MV4;11 (MLL1-AF4)): 25 µM
decrease in Meis-1 expression (Meis-1): 40%
effect on expression of GAPDH, in words (GAPDH): did not affect the expression of GAPDH

CCC(CC)(NC(=O)C(C)C)C(=O)N[C@@H](CCCNC(=N)N)C(=O)NC1(C(=O)NC(c2ccc(Cl)cc2)c2ccc(Cl)cc2)CCCC1 [MM-103]
Ki (WDR5; read-out: Ki ± SD, binding affinity to WDR5, FP-based competitive binding): < 0.001 µM
